Test results taken from ChEMBL document CHEMBL1649572, “Synergistic interaction between silver nanoparticles and membrane-permeabilizing antimicrobial peptides” (Antimicrob Agents Chemother, 2009).
Values after ≈ are worked out from the molar mass of the structure shown. Square brackets hold non-standard residues; d marks the D form. Peptide text beside a SMILES is read from it. * marks the point of attachment. Orn = NCCC[C@H](N)C(=O)O; NHCH2CH2OH = OCCN*; For = O=C*

What was measured:
Bacillus subtilis [1] = assay: Antibacterial activity against Bacillus subtilis DSM 347 in presence of silver nanoparticles; format: functional
Procedure, shortened: (§1)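 Two-dimensional (checkerboard) microdilution: AgNO3 or carbon-matrix-stabilized silver nanoparticles (mean diameter 25 nm) crossed with a membrane-active antimicrobial peptide, in salt-free Luria/Miller bouillon. Nanoparticles dissolved in 8 mM Tris/HCl pH 7.6 with 150 mM NaCl. MICs taken alone and in combination; FIC index = MIC(A with B)/MIC(A alone) + MIC(B with A)/MIC(B alone). <0.5 synergy, 0.5–2.0 additive, >2.0 antagonism.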

[2] = Toxicity in human erythrocytes assessed as hemolysis by serial dilution method
Bacillus subtilis [3] = assay: microbe, parasite or virus in culture; format: functional; conditions: DSM 347
Escherichia coli [4] = assay: microbe, parasite or virus in culture; format: functional; conditions: DSM 498
Pseudomonas fluorescens [5] = assay: microbe, parasite or virus in culture; format: functional; conditions: DSM 50090
Kocuria rhizophila [6] = assay: microbe, parasite or virus in culture; format: functional; conditions: DSM 348
Bacillus subtilis [7] = assay: Antibacterial activity against Bacillus subtilis DSM 347 in presence of silver nitrate; format: functional; procedure, shortened: as §1
Aeromonas bestiarum [8] = assay: microbe, parasite or virus in culture; format: functional; conditions: DSM 13956
Micrococcus luteus [9] = assay: microbe, parasite or virus in culture; format: functional; conditions: DSM 1790
Enterobacter helveticus [10] = assay: microbe, parasite or virus in culture; format: functional; conditions: Franconibacter helveticus, DSM 18396
Pseudomonas fluorescens [11] = assay: Antibacterial activity against Pseudomonas fluorescens DSM 50090 in presence of silver nanoparticles; format: functional; procedure, shortened: as §1
Proteus myxofaciens [12] = assay: microbe, parasite or virus in culture; format: functional; conditions: DSM 4482
Kocuria rhizophila [13] = assay: Antibacterial activity against Kocuria rhizophila DSM 348 in presence of silver nanoparticles; format: functional; procedure, shortened: as §1
Pseudomonas fluorescens [14] = assay: Antibacterial activity against Pseudomonas fluorescens DSM 50090 in presence of silver nitrate; format: functional; procedure, shortened: as §1
Escherichia coli [15] = assay: Antibacterial activity against Escherichia coli DSM 498 in presence of silver nanoparticles; format: functional; procedure, shortened: as §1
Kocuria rhizophila [16] = assay: Antibacterial activity against Kocuria rhizophila DSM 348 in presence of silver nitrate; format: functional; procedure, shortened: as §1
[17] = system: Acinetobacter calcoaceticus; assay: microbe, parasite or virus in culture; format: functional; conditions: DSM 586
Escherichia coli [18] = assay: Antibacterial activity against Escherichia coli DSM 498 in presence of silver nitrate; format: functional; procedure, shortened: as §1
Micrococcus luteus [19] = assay: Antibacterial activity against Micrococcus luteus DSM 1790 in presence of silver nitrate; format: functional; procedure, shortened: as §1
Micrococcus luteus [20] = assay: Antibacterial activity against Micrococcus luteus DSM 1790 in presence of silver nanoparticles; format: functional; procedure, shortened: as §1
[21] = system: Acinetobacter calcoaceticus; assay: Antibacterial activity against Acinetobacter calcoaceticus DSM 586 in presence of silver nitrate; format: functional; procedure, shortened: as §1
Enterobacter helveticus [22] = assay: Antibacterial activity against Enterobacter helveticus DSM 18396 in presence of silver nanoparticles; format: functional, Franconibacter helveticus; procedure, shortened: as §1
Aeromonas bestiarum [23] = assay: Antibacterial activity against Aeromonas bestiarum DSM 13956 in presence of silver nanoparticles; format: functional; procedure, shortened: as §1
Proteus myxofaciens [24] = assay: Antibacterial activity against Proteus myxofaciens DSM 4482 in presence of silver nanoparticles; format: functional; procedure, shortened: as §1
Proteus myxofaciens [25] = assay: Antibacterial activity against Proteus myxofaciens DSM 4482 in presence of silver nitrate; format: functional; procedure, shortened: as §1
Aeromonas bestiarum [26] = assay: Antibacterial activity against Aeromonas bestiarum DSM 13956 in presence of silver nitrate; format: functional; procedure, shortened: as §1
Enterobacter helveticus [27] = assay: Antibacterial activity against Enterobacter helveticus DSM 18396 in presence of silver nitrate; format: functional, Franconibacter helveticus; procedure, shortened: as §1
Pseudomonas fluorescens [28] = conditions: DSM 50090
Bacillus subtilis [29] = conditions: DSM 347
Aeromonas bestiarum [30] = conditions: DSM 13956
Enterobacter helveticus [31] = conditions: Franconibacter helveticus; DSM 18396
Kocuria rhizophila [32] = conditions: DSM 348
[33] = system: Acinetobacter calcoaceticus; conditions: DSM 586
Escherichia coli [34] = conditions: DSM 498
Micrococcus luteus [35] = conditions: DSM 1790
Proteus myxofaciens [36] = conditions: DSM 4482

Compound	fractional inhibitory concentration index (FICI) (Bacillus subtilis [1])	HC50 ([2]; human erythrocytes)	MIC (Bacillus subtilis [3])	MIC (Escherichia coli [4])	MIC (Pseudomonas fluorescens [5])	MIC (Kocuria rhizophila [6])	fractional inhibitory concentration index (FICI) (Bacillus subtilis [7])	MIC (Aeromonas bestiarum [8])	MIC (Micrococcus luteus [9])	MIC (Enterobacter helveticus [10])	fractional inhibitory concentration index (FICI) (Pseudomonas fluorescens [11])	MIC (Proteus myxofaciens [12])	fractional inhibitory concentration index (FICI) (Kocuria rhizophila [13])	fractional inhibitory concentration index (FICI) (Escherichia coli [15])	fractional inhibitory concentration index (FICI) (Kocuria rhizophila [16])	MIC [17]	fractional inhibitory concentration index (FICI) (Escherichia coli [18])	fractional inhibitory concentration index (FICI) (Micrococcus luteus [19])	fractional inhibitory concentration index (FICI) (Micrococcus luteus [20])	fractional inhibitory concentration index (FICI) [21]	other results
CC(=O)NC(C)(C)C(=O)N1CCC[C@H]1C(=O)NC(C)(C)C(=O)N[C@@H](C)C(=O)NC(C)(C)C(=O)N[C@@H](C)C(=O)N[C@@H](CCC(N)=O)C(=O)NC(C)(C)C(=O)N[C@H](C(=O)NC(C)(C)C(=O)NCC(=O)N[C@@H](CC(C)C)C(=O)NC(C)(C)C(=O)N1CCC[C@H]1C(=O)N[C@H](C(=O)NC(C)(C)C(=O)NC(C)(C)C(=O)N[C@@H](CCC(=O)O)C(=O)N[C@@H](CCC(N)=O)C(=O)N[C@H](CO)Cc1ccccc1)C(C)C)C(C)C [ALAMETHICIN]	0.88	17.9 µg/mL	8 mg/L (≈ 4.07 µM)	256 mg/L (≈ 130 µM)	128 mg/L (≈ 65.2 µM)	8 mg/L (≈ 4.07 µM)	1	256 mg/L (≈ 130 µM)	8 mg/L (≈ 4.07 µM)	256 mg/L (≈ 130 µM)	1	256 mg/L (≈ 130 µM)	1	0.5	1	256 mg/L (≈ 130 µM)	0.5				fractional inhibitory concentration index (FICI) (Pseudomonas fluorescens [14]): 1
CC(C)C[C@@H](NC(=O)[C@H](C)NC(=O)CNC(=O)[C@@H](NC=O)C(C)C)C(=O)N[C@@H](C)C(=O)N[C@@H](C(=O)N[C@H](C(=O)N[C@@H](C(=O)N[C@@H](Cc1c[nH]c2ccccc12)C(=O)N[C@H](CC(C)C)C(=O)N[C@@H](Cc1c[nH]c2ccccc12)C(=O)N[C@H](CC(C)C)C(=O)N[C@@H](Cc1c[nH]c2ccccc12)C(=O)N[C@H](CC(C)C)C(=O)N[C@@H](Cc1c[nH]c2ccccc12)C(=O)NCCO)C(C)C)C(C)C)C(C)C [GRAMICIDIN A] (For-VGA[dL]A[dV]V[dV]W[dL]W[dL]W[dL]W-NHCH2CH2OH)	0.94	2.3 µg/mL	1 mg/L (≈ 0.531 µM)	> 128 mg/L	> 128 mg/L	1 mg/L (≈ 0.531 µM)	0.42	> 128 mg/L	1 mg/L (≈ 0.531 µM)	> 128 mg/L		> 128 mg/L	1.04		0.79	> 128 mg/L		0.88	1.04		
CC(C)C[C@@H]1NC(=O)[C@H](CCCN)NC(=O)[C@H](C(C)C)NC(=O)[C@@H]2CCCN2C(=O)[C@@H](Cc2ccccc2)NC(=O)[C@H](CC(C)C)NC(=O)[C@H](CCCN)NC(=O)[C@H](C(C)C)NC(=O)[C@@H]2CCCN2C(=O)[C@@H](Cc2ccccc2)NC1=O [GRAMICIDIN S] (cyclo(L[dF]PV[Orn]L[dF]PV[Orn]))	0.77	10.1 µg/mL	2 mg/L (≈ 1.75 µM)	8 mg/L (≈ 7.01 µM)	16 mg/L (≈ 14 µM)	4 mg/L (≈ 3.5 µM)	0.73	32 mg/L (≈ 28 µM)	2 mg/L (≈ 1.75 µM)	4 mg/L (≈ 3.5 µM)	0.48	16 mg/L (≈ 14 µM)	0.83	0.56	0.92	16 mg/L (≈ 14 µM)	0.83	0.92	1.25	0.77	fractional inhibitory concentration index (FICI) (Enterobacter helveticus [22]): 0.44; fractional inhibitory concentration index (FICI) (Aeromonas bestiarum [23]): 0.63; fractional inhibitory concentration index (FICI) (Proteus myxofaciens [24]): 0.38; fractional inhibitory concentration index (FICI) (Proteus myxofaciens [25]): 0.63; fractional inhibitory concentration index (FICI) (Pseudomonas fluorescens [14]): 0.67; fractional inhibitory concentration index (FICI) (Aeromonas bestiarum [26]): 0.53; fractional inhibitory concentration index (FICI) (Enterobacter helveticus [27]): 0.32
H-GIGKFLHSAKKFGKAFVGEIMNS-OH [MAGAININ 2]	0.67	202 µg/mL	16 mg/L	16 mg/L	> 256 mg/L	16 mg/L	0.69	> 256 mg/L	16 mg/L	8 mg/L		> 256 mg/L	0.96	0.86	0.67	16 mg/L	1	1.02	1.04	0.79	fractional inhibitory concentration index (FICI) (Enterobacter helveticus [22]): 0.59; fractional inhibitory concentration index (FICI) (Enterobacter helveticus [27]): 0.71
H-GMASKAGAIAGKIAKVALKAL-NH2	0.71	165 µg/mL	8 mg/L	8 mg/L	> 256 mg/L	8 mg/L	0.92	> 256 mg/L	4 mg/L	8 mg/L		> 256 mg/L	1.01	1	1.08	8 mg/L	0.67	0.71	1	1.08	fractional inhibitory concentration index (FICI) (Enterobacter helveticus [22]): 0.57; fractional inhibitory concentration index (FICI) (Enterobacter helveticus [27]): 0.71
POLYMYXIN B [listing 1 of 2 here]																					HC50 ([2]; erythrocyte): 210.7 µg/mL
POLYMYXIN B [listing 2 of 2 here]	0.96						0.59				0.27		0.61	0.38	0.83		0.38	0.58	0.96	0.83	fractional inhibitory concentration index (FICI) (Enterobacter helveticus [22]; Franconibacter helveticus): 0.38; MIC (Pseudomonas fluorescens [28]): 128 mg/L; MIC (Bacillus subtilis [29]): 8 mg/L; MIC (Aeromonas bestiarum [30]): 16 mg/L; MIC (Enterobacter helveticus [31]): 1 mg/L; MIC (Kocuria rhizophila [32]): 16 mg/L; fractional inhibitory concentration index (FICI) (Aeromonas bestiarum [23]): 0.39; MIC [33]: 1 mg/L; MIC (Escherichia coli [34]): 1 mg/L; fractional inhibitory concentration index (FICI) (Proteus myxofaciens [24]): 0.23; fractional inhibitory concentration index (FICI) (Proteus myxofaciens [25]): 0.23; MIC (Micrococcus luteus [35]): 4 mg/L; fractional inhibitory concentration index (FICI) (Pseudomonas fluorescens [14]): 0.56; fractional inhibitory concentration index (FICI) (Aeromonas bestiarum [26]): 0.5; fractional inhibitory concentration index (FICI) (Enterobacter helveticus [27]; Franconibacter helveticus): 0.29; MIC (Proteus myxofaciens [36]): 16 mg/L
